This is an account of results in ChEMBL document CHEMBL1125489, “Antitumor agents. 134. New shiraiachrome-A- and calphostin-C-related perylene derivatives as cytotoxic and antiviral agents and inhibitors of protein kinase C” (1992).

Structures are written as SMILES. Values after ≈ are worked out from the molar mass of the structure shown. Values joined by “and” are separate entries in the source; they are usually repeats but may differ in a detail not shown here. Equal values may be shown once. Active and inactive are the calls of the source. No cut-off for these calls is given here. Bounds are passed on as bounds.

Test [1] concerns the target T1, Protein kinase C (PKC) (Homo sapiens) (UniProt O94806+P41743+P17252+P05129+Q05655+P05771+Q05513+Q02156+P24723+Q15139+Q04759). The test can be described thus: Inhibition of protein kinase C(PKC). In kind it is protein assay. A digest of the protocol: (§1)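 Compound added in DMSO, with DMSO-only controls. Reaction started with PKC (1 μg/mL) and stopped with ice-cold TCA plus BSA. Precipitate collected on GF/C filters and counted by β scintillation.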

The target of test [2] is Protein kinase C, PKC; classical/novel (Homo sapiens) (UniProt O94806+P17252+P05129+Q05655+P05771+Q02156+P24723+Q15139+Q04759). The test can be described thus: Inhibition of protein kinase C(PKC), inhibition of phorbol binding by 80-100% at 38 uM. In kind it is protein assay.
The target of test [3] is T1, Protein kinase C (PKC) (Homo sapiens). The test can be described thus: Inhibition of protein kinase C(PKC), maximal conc 40 uM. In kind it is protein assay. A digest of the protocol:
as §1

Test [4] concerns A549. The test can be described thus: Cytotoxic concentration against A-549 tumor cells. In kind it is functional. The conditions noted are these: Homo sapiens, read-out: ED50 (the source's name). A digest of the protocol: (§2)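 Tumor cells exposed 3 days to drug at 0.1, 1 and 10 μg/mL. ED50 is the concentration giving 50% reduction in cell number, estimated from the degree of inhibition at these three concentrations.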

In a further test the test system is HCT-8. The test is described as follows: Cytotoxic concentration against HCT-8 tumor cells. It counts as functional. Particulars: Homo sapiens, read-out: ED50 (the source's name). A digest of the protocol:
as §2

The subject of a further test is P388. The test can be described thus: Cytotoxic concentration against P388 tumor cells. In kind it is functional. Particulars: Mus musculus, read-out: ED50 (the source's name). The method in brief: as §2
The nature of test [5]: Cytotoxic concentration against RPMI-7951 tumor cells. It counts as functional. Particulars: Homo sapiens, read-out: ED50 (the source's name). A digest of the protocol: as §2
Test [6] can be described thus: Cytotoxic concentration against TE-671 tumor cells. The conditions noted are these: Homo sapiens, read-out: ED50 (the source's name). It counts as functional. The method in brief: as §2
A further test concerns KB 3-1. The test is described as follows: Cytotoxic concentration against KB tumor cells. It counts as functional. The conditions noted are these: Homo sapiens, KB 3-1, read-out: ED50. A digest of the protocol:
as §2

Test [7] concerns Vero. The test is described as follows: Antiviral activity against HSV-1 in vero cells. It counts as functional. The conditions noted are these: Chlorocebus sabaeus, read-out: ED50. A digest of the protocol:
(§3)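 Confluent Vero cells infected at 3 PFU/cell with HSV-1 (Kos) or HSV-2 (333) in RPMI-1640 with 2% FCS. Drugs added during inoculation as two-fold serial dilutions (final 100, 50, 25, 12.5 μg/mL). Cytopathic effect scored by microscopy after 24 h.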

The subject of test [8] is Vero. The test is described as follows: Antiviral activity against HSV-2 in vero cells. In kind it is functional. The conditions noted are these: Chlorocebus sabaeus, read-out: ED50. A digest of the protocol: as §3
For test [9], the system named is A549. The test is described as follows: Cytotoxic concentration against A-549 tumor cells; Inactive at 10 ug/mL. In kind it is functional, cell-based. Particulars: Homo sapiens. A digest of the protocol: as §2

For `CC(=O)/N=c1\ccc2c3ccc(NC(C)=O)c4c(=O)c(OC(C)=O)cc(c5cc(OC(C)=O)c(O)c1c25)c43`, in test [1], the PKC was found to be 89 µM.
As for `O=c1cc2c3cc(O)c(O)c4cccc(c5cccc(c1=O)c52)c43`, the PKC in [2] is 14 µM.
As to `COc1cc(C(=O)Oc2cc3c4cc(OC(=O)c5cc(OC)c(OC)c(OC)c5)c(=O)c5cccc(c6cccc(c2=O)c63)c54)cc(OC)c1OC`, the PKC in test [3] is greater than 40 µM.
Consider `N=c1cc2c3cc(N)c(O)c4c(O)ccc(c5ccc(O)c(c1=O)c52)c43`, for which, in [1], the PKC was found to be 95 µM.
In the case of `CC(=O)Oc1cc2c3cc(OC(C)=O)c(OC(C)=O)c4cccc(c5cccc(c1OC(C)=O)c52)c43`, the EC50 with A549 [4] amounted to 5410 µg/mL (≈ 11200 µM); with HCT-8, 4160 µg/mL (≈ 8590 µM); in the test on P388 it was 640 µg/mL (≈ 1320 µM); in [5], 50 µg/mL (≈ 103 µM); in [6], 610 µg/mL (≈ 1260 µM). The same molecule showed a PKC in [1] greater than 218 µM.
Turning to `O=C(/C=C/c1ccccc1)Oc1cc2c3cc(OC(=O)/C=C/c4ccccc4)c(=O)c4cccc(c5cccc(c1=O)c52)c43`, the EC50 (with KB 3-1; in test [5]) was 5.5 µg/mL (≈ 9.57 µM) in each case. Further, the PKC in test [3] is greater than 40 µM.
Turning to `O=c1cc(S(=O)(=O)[O-])c2c3c(S(=O)(=O)[O-])cc(O)c4c(=O)cc(S(=O)(=O)[O-])c(c5c(S(=O)(=O)[O-])cc(O)c1c52)c43.[Na+].[Na+].[Na+].[Na+]`, the EC50 came out at 2 µg/mL with Vero [7] and 10 µg/mL in the test with Vero [8]. The PKC in test [1] is 200 µM and > 218 µM.
`CCCCCCCCCCCCCCCCCC(=O)Oc1cc2c3cc(OC(=O)CCCCCCCCCCCCCCCCC)c(=O)c4cccc(c5cccc(c1=O)c52)c43`: the EC50 in the test with KB 3-1 turned out to be 5.57 µg/mL (≈ 6.57 µM). Also, the PKC in test [3] was greater than 40 µM.
Turning to `O=c1ccc2c3ccc(=O)c4cccc(c5cccc1c52)c43`, the ED50 result with A549 [9] was “inactive”. Further, the EC50 is 4350 µg/mL (≈ 15400 µM) with P388, 8.9 µg/mL (≈ 31.5 µM) in test [5] and 5210 µg/mL (≈ 18500 µM) in test [6]. In test [1], this molecule yielded a PKC greater than 218 µM.
In the case of `O=c1cc(O)c2c3c(O)cc(O)c4c(=O)cc(O)c(c5c(O)cc(O)c1c52)c43`, the PKC in [1] was greater than 218 µM.
On the same count and under the same terms, under `N=c1cc2c3cc(N)c(O)c4cccc(c5cccc(c1=O)c52)c43` stands greater than 218 µM.
Consider `COc1c2c3c4c(c(OC)c(=O)c5c(O)cc(OC)c(c6c(OC)cc(O)c(c1=O)c63)c54)[C@@H](C(C)=O)[C@@](C)(O)C2` (stereo in doubt; 1), for which the PKC in test [2] was 44 µM.
For the molecule `O=c1ccc2c3ccc(O)c4c(=O)ccc(c5ccc(O)c1c52)c43`, the PKC in test [1] was greater than 218 µM.
On the same count and under the same terms, under `CC(=O)Oc1ccc2c3ccc(OC(C)=O)c4c(=O)cc(OC(C)=O)c(c5c(OC(C)=O)cc(=O)c1c25)c43` stands greater than 218 µM.
`COc1c2c3c4c(c(OC)c(=O)c5c(O)cc(OC)c(c6c(OC)cc(O)c(c1=O)c63)c54)[C@@H](C(C)=O)[C@@](C)(O)C2` (stereo in doubt; 2) [HYPOCRELLIN A]: the EC50 was found to be 390 µg/mL (≈ 714 µM) in the test on P388, 5 µg/mL (≈ 9.15 µM) with Vero [7] and 5 µg/mL (≈ 9.15 µM) with Vero [8].
In the case of `CC(=O)Oc1cc(O)c2c(=O)cc(OC(C)=O)c3c4c(OC(C)=O)cc(=O)c5c(O)cc(OC(C)=O)c(c1c23)c54`, the PKC in test [1] is greater than 218 µM.
For `COc1cc(O)c2c(=O)cc(OC)c3c4c(OC)cc(=O)c5c(O)cc(OC)c(c1c23)c54`, the EC50 with Vero [7] is 3 µg/mL (≈ 6.91 µM); in the test with Vero [8] it was 15 µg/mL (≈ 34.5 µM). Further, in [1], the PKC is greater than 218 µM.
Consider `CC(=O)Oc1cc2c3cc(OC(C)=O)c(=O)c4cccc(c5cccc(c1=O)c52)c43`, for which the EC50 in the test on A549 [4] is 3840 µg/mL (≈ 9640 µM); in the test with HCT-8 it was 560 µg/mL (≈ 1410 µM); with KB 3-1 it was 0.54 µg/mL (≈ 1.36 µM); with P388, 360 µg/mL (≈ 904 µM); in test [5] it was 50 µg/mL (≈ 126 µM); in [6] it was 680 µg/mL (≈ 1710 µM). Moreover, the PKC in [1] turned out to be 82 µM.
In [3], `COc1cc(C(=O)Oc2cc3c4cc(OC(=O)c5cc(OC)c(O)c(OC)c5)c(=O)c5cccc(c6cccc(c2=O)c63)c54)cc(OC)c1O` gave a PKC greater than 40 µM.
